Data as given in ChEMBL document CHEMBL5058577, “EUbOPEN Chemogenomics Library 2 (Multiplex)” (2022).

System: Fibroblast
Test: Multiplex assay against human fibroblast
Format: toxicity, cell-based
How it was run: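 Live cells were stained at seeding with Hoechst33342, BioTracker Green Microtubule Cytoskeleton Dye, MitoTracker Red and Annexin V Alexa Fluor 680. Following compound addition, they were imaged on a CQ1 microscope at 37°C and 5% CO2 and gated by CellPathfinder machine learning into Hoechst high-intensity objects or normal cells, with normal cells split into healthy, pyknosed or fragmented nuclei and pyknosed cells into mitotic or apoptotic. Tubulin, mitochondrial-mass and membrane-permeability phenotypes are per cents of healthy-nucleus cells.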

[1] = 12 h, 1 µM, compound concentration 1 uM, replicate 1
[2] = 12 h, 1 µM, compound concentration 1 uM, replicate 2
[3] = 12 h, 10 µM, compound concentration 10 uM, replicate 1
[4] = 12 h, 10 µM, compound concentration 10 uM, replicate 2
[5] = 24 h, 1 µM, compound concentration 1 uM, replicate 1
[6] = 24 h, 1 µM, compound concentration 1 uM, replicate 2
[7] = 24 h, 10 µM, compound concentration 10 uM, replicate 1
[8] = 24 h, 10 µM, compound concentration 10 uM, replicate 2
[9] = 48 h, 1 µM, compound concentration 1 uM, replicate 1
[10] = 48 h, 1 µM, compound concentration 1 uM, replicate 2
[11] = 48 h, 10 µM, compound concentration 10 uM, replicate 1
[12] = 48 h, 10 µM, compound concentration 10 uM, replicate 2

O=c1ccc2ccc(OCCCCN3CCN(c4cccc5sccc45)CC3)cc2[nH]1 [BREXPIPRAZOLE]
Population Apoptotic (%) [1]: 56%
Population Fragmented Nuclei (%) [1]: 17%
Population Healthy Nuclei (%) [1]: 62%
Population Hoechst High Intensity Objects (%) [1]: 2%
Population Membrane Permeable-Phenotype (%) [1]: 0%
Population Mitochondria Different-Phenotype (%) [1]: 5%
Population Mitotic Cells (%) [1]: 44%
Population Normal (%) [1]: 97%
Population Pyknosed Nuclei (%) [1]: 20%
Population Tubulin-Different-Phenotype (%) [1]: 41%
Total Cell Count [1]: 126
Population Apoptotic (%) [2]: 48%
Population Fragmented Nuclei (%) [2]: 33%
Population Healthy Nuclei (%) [2]: 44%
Population Hoechst High Intensity Objects (%) [2]: 5%
Population Membrane Permeable-Phenotype (%) [2]: 2%
Population Mitochondria Different-Phenotype (%) [2]: 15%
Population Mitotic Cells (%) [2]: 51%
Population Normal (%) [2]: 94%
Population Pyknosed Nuclei (%) [2]: 21%
Population Tubulin-Different-Phenotype (%) [2]: 73%
Total Cell Count [2]: 169
Population Apoptotic (%) [3]: 68%
Population Fragmented Nuclei (%) [3]: 16%
Population Healthy Nuclei (%) [3]: 64%
Population Hoechst High Intensity Objects (%) [3]: 1%
Population Membrane Permeable-Phenotype (%) [3]: 0%
Population Mitochondria Different-Phenotype (%) [3]: 39%
Population Mitotic Cells (%) [3]: 31%
Population Normal (%) [3]: 98%
Population Pyknosed Nuclei (%) [3]: 19%
Population Tubulin-Different-Phenotype (%) [3]: 83%
Total Cell Count [3]: 203
Population Apoptotic (%) [4]: 45%
Population Fragmented Nuclei (%) [4]: 30%
Population Healthy Nuclei (%) [4]: 49%
Population Hoechst High Intensity Objects (%) [4]: 11%
Population Membrane Permeable-Phenotype (%) [4]: 2%
Population Mitochondria Different-Phenotype (%) [4]: 25%
Population Mitotic Cells (%) [4]: 54%
Population Normal (%) [4]: 88%
Population Pyknosed Nuclei (%) [4]: 20%
Population Tubulin-Different-Phenotype (%) [4]: 81%
Total Cell Count [4]: 243
Population Apoptotic (%) [5]: 56%
Population Fragmented Nuclei (%) [5]: 17%
Population Healthy Nuclei (%) [5]: 69%
Population Hoechst High Intensity Objects (%) [5]: 1%
Population Membrane Permeable-Phenotype (%) [5]: 0%
Population Mitochondria Different-Phenotype (%) [5]: 8%
Population Mitotic Cells (%) [5]: 43%
Population Normal (%) [5]: 98%
Population Pyknosed Nuclei (%) [5]: 13%
Population Tubulin-Different-Phenotype (%) [5]: 43%
Total Cell Count [5]: 122
Population Apoptotic (%) [6]: 33%
Population Fragmented Nuclei (%) [6]: 32%
Population Healthy Nuclei (%) [6]: 52%
Population Hoechst High Intensity Objects (%) [6]: 3%
Population Membrane Permeable-Phenotype (%) [6]: 2%
Population Mitochondria Different-Phenotype (%) [6]: 14%
Population Mitotic Cells (%) [6]: 66%
Population Normal (%) [6]: 96%
Population Pyknosed Nuclei (%) [6]: 14%
Population Tubulin-Different-Phenotype (%) [6]: 76%
Total Cell Count [6]: 173
Population Apoptotic (%) [7]: 58%
Population Fragmented Nuclei (%) [7]: 13%
Population Healthy Nuclei (%) [7]: 54%
Population Hoechst High Intensity Objects (%) [7]: 13%
Population Membrane Permeable-Phenotype (%) [7]: 0%
Population Mitochondria Different-Phenotype (%) [7]: 63%
Population Mitotic Cells (%) [7]: 41%
Population Normal (%) [7]: 86%
Population Pyknosed Nuclei (%) [7]: 31%
Population Tubulin-Different-Phenotype (%) [7]: 85%
Total Cell Count [7]: 218
Population Apoptotic (%) [8]: 65%
Population Fragmented Nuclei (%) [8]: 30%
Population Healthy Nuclei (%) [8]: 40%
Population Hoechst High Intensity Objects (%) [8]: 19%
Population Mitochondria Different-Phenotype (%) [8]: 34%
Population Mitotic Cells (%) [8]: 34%
Population Normal (%) [8]: 80%
Population Pyknosed Nuclei (%) [8]: 28%
Population Tubulin-Different-Phenotype (%) [8]: 71%
Total Cell Count [8]: 239
Population Apoptotic (%) [9]: 62%
Population Fragmented Nuclei (%) [9]: 24%
Population Healthy Nuclei (%) [9]: 62%
Population Hoechst High Intensity Objects (%) [9]: 4%
Population Membrane Permeable-Phenotype (%) [9]: 0%
Population Mitochondria Different-Phenotype (%) [9]: 10%
Population Mitotic Cells (%) [9]: 37%
Population Normal (%) [9]: 95%
Population Pyknosed Nuclei (%) [9]: 12%
Population Tubulin-Different-Phenotype (%) [9]: 52%
Total Cell Count [9]: 133
Population Apoptotic (%) [10]: 60%
Population Fragmented Nuclei (%) [10]: 42%
Population Healthy Nuclei (%) [10]: 51%
Population Membrane Permeable-Phenotype (%) [10]: 1%
Population Mitochondria Different-Phenotype (%) [10]: 9%
Population Mitotic Cells (%) [10]: 40%
Population Pyknosed Nuclei (%) [10]: 5%
Population Tubulin-Different-Phenotype (%) [10]: 67%
Total Cell Count [10]: 175
Population Apoptotic (%) [11]: 62%
Population Fragmented Nuclei (%) [11]: 18%
Population Healthy Nuclei (%) [11]: 50%
Population Hoechst High Intensity Objects (%) [11]: 34%
Population Membrane Permeable-Phenotype (%) [11]: 0%
Population Mitochondria Different-Phenotype (%) [11]: 60%
Population Mitotic Cells (%) [11]: 37%
Population Normal (%) [11]: 65%
Population Pyknosed Nuclei (%) [11]: 31%
Population Tubulin-Different-Phenotype (%) [11]: 88%
Total Cell Count [11]: 208
Population Apoptotic (%) [12]: 44%
Population Fragmented Nuclei (%) [12]: 30%
Population Healthy Nuclei (%) [12]: 43%
Population Mitochondria Different-Phenotype (%) [12]: 20%
Population Mitotic Cells (%) [12]: 55%
Population Pyknosed Nuclei (%) [12]: 26%
Population Tubulin-Different-Phenotype (%) [12]: 55%
Total Cell Count [12]: 317
